Screening results from PubChem.
Hits are enriched below; roughly 4.1% of the tested compounds scored in any of these assays.
HCV NS3 hel inh = blocks Hepatitis C virus NS3 helicase unwinding; NS3 helicase DNA unwinding, Cy5 molecular beacon fluorescence; inhibition, % at 10.9 µM; actives 0.56% (n = 290,000);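 active means inhibition above the mean of all tested compounds plus 3 SD, set per campaign, cut at about 35% in these data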
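System: HCV NS3 helicase fragment; control set: DMSO and thioflavine S; technique: Cy5 fluorescence at 0 and 60 min, beacon hairpin quenching; reagent: beacon DNA duplex substrate plus ATP; replicates: singlicate; schedule: 1 h reaction at 25 °C, ATP-initiated; medium: MOPS buffer pH 6.5 with MgCl2, DTT, Tween20, BSA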
DNA FID counter = fluorescent intercalator displacement, NS3 helicase counter-screen; inhibition, % at 7.9 µM; DNA fluorescent intercalator displacement, fluorescence; actives 0.17% (n = 290,000); in the data active means inhibition above about 37%;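 further: higher means more ethidium bromide displaced from hairpin DNA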
MEKK2 WT-MEK5 = raises or lowers MEK5 binding to wildtype human MEKK2 PB1 domain; AID 1531; actives 1.1% (n = 290,000); bead flow cytometry, Alexa488-MEK5 binding to MEKK2 WT; actives lie on both sides; binding response (% of control), % at 10 µM; Q9Y2U5; in the data active means binding response below about 67% or above about 130%
T cruzi inh = blocks replication of Trypanosoma cruzi; T. cruzi beta-gal in NIH3T3, luminescence, 90 h; inhibition, % (no concentration beside the values); actives 1.4% (n = 300,000); AID 1885;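 active means mean inhibition across valid replicates above about 55%, limit read from the data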;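 further: signal also drops with host cell toxicity which is not excluded here; higher percent means less beta-gal luminescence so fewer parasites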
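System: Mouse NIH/3T3 fibroblasts infected with β-gal-expressing T. cruzi Tulahuen C4 | Quantity: NIH/3T3 cells, 5,000 per well | Reagent: 5000 reporter trypomastigotes per well | Dosing: Compound pinned at 50 nL/well, DMSO | Schedule: 3 h host attachment, then at least 90 h co-culture | Detection: GalScreen luminescence, 60 min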
MEKK3 PB1 HTS = MEKK3-MEK5 PB1 interaction, increase or decrease. bead-based flow cytometry, Alexa488-MEK5 binding to MEKK3; actives lie on both sides; 0 = blocked by unlabeled MEK5, 100 = vehicle. binding response (% of control), % at 10 µM. Q99759. actives 1.4% (n = 290,000);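 active means binding response more than 3 SD above or below the average of its plate-row segment, actives on both sides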;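 further: Alexa488 bead fluorescence after subtracting the streptavidin-only scavenger bead signal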
Target sequence (Q99759 whole entry, looked up): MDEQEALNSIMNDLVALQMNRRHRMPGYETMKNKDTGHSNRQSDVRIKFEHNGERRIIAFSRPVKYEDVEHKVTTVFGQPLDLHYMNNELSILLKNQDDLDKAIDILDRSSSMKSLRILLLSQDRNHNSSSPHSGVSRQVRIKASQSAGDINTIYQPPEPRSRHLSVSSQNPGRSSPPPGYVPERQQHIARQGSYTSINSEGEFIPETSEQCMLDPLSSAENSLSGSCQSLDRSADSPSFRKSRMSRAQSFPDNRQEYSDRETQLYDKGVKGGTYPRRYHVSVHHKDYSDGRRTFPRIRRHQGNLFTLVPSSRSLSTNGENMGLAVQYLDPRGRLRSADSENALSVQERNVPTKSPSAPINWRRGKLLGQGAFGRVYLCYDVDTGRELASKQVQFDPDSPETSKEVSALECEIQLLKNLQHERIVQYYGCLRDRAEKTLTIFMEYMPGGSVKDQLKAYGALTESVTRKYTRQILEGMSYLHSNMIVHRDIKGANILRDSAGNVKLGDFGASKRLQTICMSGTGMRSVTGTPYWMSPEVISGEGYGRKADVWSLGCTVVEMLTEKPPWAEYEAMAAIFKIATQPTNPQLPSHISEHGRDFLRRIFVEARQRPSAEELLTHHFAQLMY
MEKK2mut PB1 HTS = signal of MEK5 binding to mutant human MEKK2 PB1 domain. bead flow cytometry, Alexa488-MEK5 binding to MEKK2 mutant. percent response, % at 10 µM. actives 0.35% (n = 290,000); in the data active means percent response above about 24%, passing the limit was not always enough
A number is an active result; . = inactive; ? = inconclusive; / = no result shown; ! = not active in a repeat.

SMILES | HCV NS3 hel inh | DNA FID counter | MEKK2 WT-MEK5 | T cruzi inh | MEKK3 PB1 HTS | MEKK2mut PB1 HTS
C#Cc1cccc(C(=O)NC2CCCN(C3Cc4ccccc4C3)C2)c1 (stereo unspecified) | . | . | . | . | . | .
Cc1ccc(NCc2ccccc2)cc1 | . | . | . | 58.5 | . | .
O=C(NCC1COc2ccccc2O1)c1ccc(NC(=O)C(c2ccccc2)c2ccccc2)cc1 (stereo unspecified) | . | . | . | 85 | . | .
Cn1nc(C(=O)NCc2cccs2)c2ccccc2c1=O | . | . | . | . | . | .
CC1CCN(S(=O)(=O)c2ccc3c(c2)NC(=O)CS3)CC1 | . | . | . | . | . | .
O=[N+]([O-])c1ccc(N2CCN(S(=O)(=O)c3ccc(Cl)c(Cl)c3)CC2)cc1NCCN1CCOCC1 | . | . | . | 56 | . | .
O=C(NCc1ccccc1)c1cc(-c2ccncc2)nc2ccccc12 | . | . | . | . | . | .
CCOC(=O)c1cc2c(=O)n3ccccc3nc2n(C(C)C)c1=NC(=O)c1c(-c2ccccc2Cl)noc1C | . | . | . | 63 | . | .
O=c1c2c3c(sc2n(CCN2CCCC2)c(=O)n1Cc1ccco1)CCCCC3 | . | . | ? | 57 | ? | .
O=C(OCN1C(=O)c2ccccc2C1=O)c1cccc(OC(F)F)c1 | . | . | . | . | . | .
CCC(C)NCCOc1ccc(C(C)(C)c2ccccc2)cc1 (stereo unspecified) | . | 39 | . | 65 | . | .
Cc1c(N=C/C=C2/N(C)c3ccccc3C2(C)C)c(=O)n(-c2ccccc2)n1C | . | . | -5.0 | . | . | .
Cc1ccc(N2C(=O)CC(Sc3nc4ccccc4o3)C2=O)cc1Cl (stereo unspecified) | . | . | . | 69 | . | .
Cc1nn(-c2ccccc2)c(Cl)c1/C=N/Nc1nc2ccccc2n1C | . | . | . | 55 | . | .
CN(C)CCNc1ncnc2oc(-c3ccccc3)c(-c3ccccc3)c12 | . | . | . | . | . | .
CCOc1ccc(S(=O)(=O)N(C)CC(=O)NCc2ccccn2)cc1Cl | . | . | . | . | . | .
CC(=O)NC(c1ccc2ccccc2c1)c1ccc2cccnc2c1O (stereo unspecified) | . | . | . | 61 | . | .
Cc1ccc(C(C)(C)C)c(OCCCn2ccnc2)c1 | . | . | . | . | . | .
COc1ccc(OC)c(C2CC(=O)Nc3c2c(=O)[nH]c2ncnn32)c1 (stereo unspecified) | . | . | . | . | . | .
c1ccc(Oc2nc(-c3ccccn3)nc3ccccc23)cc1 | . | . | . | 65 | . | .
CN(C)CCNc1cc(-c2ccncc2)nc2ccccc12 | . | 77 | . | . | . | .
Cc1cc(-c2nnc(SCC(=O)Nc3ccc(Br)cc3F)n2N)n[nH]1 | . | . | . | . | . | .
Cc1ccccc1OCC(O)CN1CCN(C)CC1 (stereo unspecified) | . | . | . | 63 | . | .
Cc1cc(C)cc(OCC(O)CN2CCC(CN3C(=O)c4cccc5cccc(c45)C3=O)CC2)c1 (stereo unspecified) | / | / | / | 57 | / | /
CCC1CCCCN1CCCNC(=O)c1ccc2c(c1)N(Cc1ccc(F)cc1)C(=O)c1ccccc1S2=O (stereo unspecified) | . | . | 147 | . | . | .
SMILES | HCV NS3 hel inh | DNA FID counter | MEKK2 WT-MEK5 | T cruzi inh | MEKK3 PB1 HTS | MEKK2mut PB1 HTS
CCOC(=O)Nc1ccc2c(c1)N(C(=O)CCN1CCOCC1)c1ccccc1S2 | . | . | . | 68! | . | .
COc1ccc2cc(OC)c(C(=O)N3CCOCC3)cc2c1 | . | . | -7.0 | . | . | .
COc1ccc(C2CC(c3ccccc3)=NN2C(=O)c2cccs2)cc1 (stereo unspecified) | . | . | . | . | . | .
Cc1onc(-c2ccccc2)c1CNC(=O)Nc1ccc(C(F)(F)F)cc1 | . | . | . | 56 | . | .
O=C(Nc1ccccc1)Nc1cc(OCC(F)(F)F)cc(OCC(F)(F)F)c1 | . | . | . | 87 | . | .
Cc1ccccc1NC(=O)/C=C/c1cccc(C(F)(F)F)c1 | . | . | . | . | . | .
COc1cccc(CN(C)C(=O)Cc2c[nH]c3ccccc23)c1 | . | . | . | . | . | .
Cc1ccc(OCCCCn2ccnc2)c(Cl)c1 | . | . | . | 61.1 | . | .
Cc1ccccc1C(=O)Nc1ccc(C(=O)N/N=C/c2ccncc2)cc1 | . | . | . | . | . | .
CCCC(=O)NC(c1ccc(Cl)cc1)c1ccc2cccnc2c1O (stereo unspecified) | . | . | . | 65 | . | .
CN1CCc2c(sc(NC(=O)c3ccc([N+](=O)[O-])o3)c2C(N)=O)C1 | . | . | . | 63.8 | . | .
CNC(=S)N(Cc1cc2cc(OC)c(OC)cc2[nH]c1=O)C1CCCC1 | . | . | . | . | . | .
COc1ccc(N2CC(C(=O)N3CCCC(C)C3)CC2=O)cc1 (stereo unspecified) | . | . | . | . | . | .
CCCC(=O)NC(c1ccc(C)cc1)c1ccc2cccnc2c1O (stereo unspecified) | . | . | . | 72 | . | .
Cc1ccc(-c2csc(NC(=O)c3ccc(C)o3)n2)cc1 | . | . | . | . | . | .
COc1ccc(NC(=O)Nc2cc3oc4ccccc4c3cc2OC)cc1 | . | . | / | . | / | /
CCOc1ccccc1-n1c(COc2ccccc2)nnc1SCC(N)=O | . | . | . | . | . | .
Cc1ccc(NCc2ccc(C)s2)cc1 | . | . | . | 71.4 | . | .
CN(c1cccc(NC(=O)CN(c2ccc(C34CC5CC(CC(C5)C3)C4)cc2)S(C)(=O)=O)c1)S(C)(=O)=O | . | . | . | 65.3 | . | .
CC1CN(S(=O)(=O)c2ccc(C(=O)Nc3nnc(-c4ccc5c(c4)CCCC5)o3)cc2)CC(C)O1 (stereo unspecified) | . | . | . | 61 | . | .
CC(C)(C)c1ccc(-n2nc(C(N)=O)c(O)cc2=O)cc1 | . | . | . | . | . | .
Cc1ccc(-c2csc(NC(=O)c3ccc([N+](=O)[O-])o3)n2)cc1 | . | . | . | 70 | . | .
COc1cccc2sc(Nc3nnc(-c4ccccc4Cl)o3)nc12 | . | . | . | . | . | .
CC(=O)CC1OC(=O)C(Br)=C1NCc1ccccc1 (stereo unspecified) | . | . | / | 59 | / | /
Cc1cccc2sc(N(CCCN(C)C)C(=O)c3ccc(S(=O)(=O)N4CCc5ccccc5C4)cc3)nc12 | . | 38 | 216 | . | . | 51
COc1cccc(OCC(O)CN2CCN(C)CC2)c1 (stereo unspecified) | . | . | . | . | . | .
CCOc1cccc(N2C(=O)CC(NNC(=O)c3ccc(Br)o3)C2=O)c1 (stereo unspecified) | . | . | . | . | . | .
Cn1nccc1C(=O)Nc1cccc(S(=O)(=O)N2CCOCC2)c1 | . | . | . | . | . | .
